# T1: human sulfite oxidase (HSO, human SO) (Homo sapiens, UniProt P51687)
# T1 sequence (P51687 80-545): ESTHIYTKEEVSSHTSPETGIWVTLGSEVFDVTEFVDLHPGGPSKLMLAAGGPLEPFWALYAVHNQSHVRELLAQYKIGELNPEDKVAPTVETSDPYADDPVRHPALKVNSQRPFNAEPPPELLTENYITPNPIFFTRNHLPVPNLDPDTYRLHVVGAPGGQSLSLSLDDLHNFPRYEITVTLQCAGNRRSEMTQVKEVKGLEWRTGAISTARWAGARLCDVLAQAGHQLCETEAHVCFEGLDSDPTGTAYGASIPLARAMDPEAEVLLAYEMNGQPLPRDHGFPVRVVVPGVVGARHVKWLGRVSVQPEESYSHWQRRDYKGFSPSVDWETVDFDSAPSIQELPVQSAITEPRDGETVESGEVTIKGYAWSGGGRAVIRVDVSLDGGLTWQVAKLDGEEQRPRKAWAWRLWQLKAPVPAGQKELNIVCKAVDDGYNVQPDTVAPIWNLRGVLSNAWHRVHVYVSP
# T2: human sulfite oxidase (HSO, human SO) (Homo sapiens, UniProt P51687, R529Q)
# T2 sequence (P51687 80-545 R529Q): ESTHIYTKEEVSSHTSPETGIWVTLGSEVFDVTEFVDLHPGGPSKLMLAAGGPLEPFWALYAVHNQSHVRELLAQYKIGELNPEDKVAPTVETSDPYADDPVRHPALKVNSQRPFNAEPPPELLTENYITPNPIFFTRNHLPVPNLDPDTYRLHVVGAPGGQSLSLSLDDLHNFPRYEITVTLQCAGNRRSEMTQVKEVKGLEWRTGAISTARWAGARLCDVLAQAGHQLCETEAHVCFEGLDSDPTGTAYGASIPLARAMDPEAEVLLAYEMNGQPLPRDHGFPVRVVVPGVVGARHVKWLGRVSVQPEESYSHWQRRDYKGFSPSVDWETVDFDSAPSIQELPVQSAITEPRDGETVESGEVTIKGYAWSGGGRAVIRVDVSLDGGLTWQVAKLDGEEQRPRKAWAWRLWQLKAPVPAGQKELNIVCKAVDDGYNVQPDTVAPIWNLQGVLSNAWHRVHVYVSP
# T3: chicken sulfite oxidase (CSO, recombinant chicken SO) (Gallus gallus, UniProt P07850)
# T3 sequence (P07850 1-459): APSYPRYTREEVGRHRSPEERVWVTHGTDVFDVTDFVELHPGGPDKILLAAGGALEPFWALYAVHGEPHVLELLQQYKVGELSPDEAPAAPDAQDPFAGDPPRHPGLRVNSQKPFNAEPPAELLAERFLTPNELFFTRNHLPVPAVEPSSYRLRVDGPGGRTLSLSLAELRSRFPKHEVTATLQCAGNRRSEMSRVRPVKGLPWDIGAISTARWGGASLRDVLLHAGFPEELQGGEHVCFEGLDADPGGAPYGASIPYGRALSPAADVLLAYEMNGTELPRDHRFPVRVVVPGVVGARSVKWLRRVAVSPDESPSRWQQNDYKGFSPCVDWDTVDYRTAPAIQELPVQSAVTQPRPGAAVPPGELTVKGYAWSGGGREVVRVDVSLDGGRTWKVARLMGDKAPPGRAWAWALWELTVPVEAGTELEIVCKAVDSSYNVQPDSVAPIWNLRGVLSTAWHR
# T4: human sulfite oxidase (HSO, human SO) (Homo sapiens, UniProt P51687, R529M)
# T4 sequence (P51687 80-545 R529M): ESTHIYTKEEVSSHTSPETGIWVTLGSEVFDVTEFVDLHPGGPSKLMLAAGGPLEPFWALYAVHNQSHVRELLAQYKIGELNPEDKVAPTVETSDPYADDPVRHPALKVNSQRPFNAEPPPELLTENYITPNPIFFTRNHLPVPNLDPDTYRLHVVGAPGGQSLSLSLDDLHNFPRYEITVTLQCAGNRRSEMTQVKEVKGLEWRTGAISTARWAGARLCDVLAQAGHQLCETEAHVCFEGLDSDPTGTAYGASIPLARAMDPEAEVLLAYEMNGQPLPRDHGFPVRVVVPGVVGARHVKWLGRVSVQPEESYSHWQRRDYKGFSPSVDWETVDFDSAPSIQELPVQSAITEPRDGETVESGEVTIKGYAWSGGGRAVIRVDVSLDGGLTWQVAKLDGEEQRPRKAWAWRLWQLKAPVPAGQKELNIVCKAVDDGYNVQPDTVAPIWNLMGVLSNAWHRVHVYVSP
# B1: human sulfite oxidase (HSO, human SO) (Homo sapiens; V531M) (protein)
# chain: ESTHIYTKEEVSSHTSPETGIWVTLGSEVFDVTEFVDLHPGGPSKLMLAAGGPLEPFWALYAVHNQSHVRELLAQYKIGELNPEDKVAPTVETSDPYADDPVRHPALKVNSQRPFNAEPPPELLTENYITPNPIFFTRNHLPVPNLDPDTYRLHVVGAPGGQSLSLSLDDLHNFPRYEITVTLQCAGNRRSEMTQVKEVKGLEWRTGAISTARWAGARLCDVLAQAGHQLCETEAHVCFEGLDSDPTGTAYGASIPLARAMDPEAEVLLAYEMNGQPLPRDHGFPVRVVVPGVVGARHVKWLGRVSVQPEESYSHWQRRDYKGFSPSVDWETVDFDSAPSIQELPVQSAITEPRDGETVESGEVTIKGYAWSGGGRAVIRVDVSLDGGLTWQVAKLDGEEQRPRKAWAWRLWQLKAPVPAGQKELNIVCKAVDDGYNVQPDTVAPIWNLRGMLSNAWHRVHVYVSP
# B2: human sulfite oxidase (HSO, human SO) (Homo sapiens; Y400N) (protein)
# chain: ESTHIYTKEEVSSHTSPETGIWVTLGSEVFDVTEFVDLHPGGPSKLMLAAGGPLEPFWALYAVHNQSHVRELLAQYKIGELNPEDKVAPTVETSDPYADDPVRHPALKVNSQRPFNAEPPPELLTENYITPNPIFFTRNHLPVPNLDPDTYRLHVVGAPGGQSLSLSLDDLHNFPRYEITVTLQCAGNRRSEMTQVKEVKGLEWRTGAISTARWAGARLCDVLAQAGHQLCETEAHVCFEGLDSDPTGTAYGASIPLARAMDPEAEVLLAYEMNGQPLPRDHGFPVRVVVPGVVGARHVKWLGRVSVQPEESYSHWQRRDNKGFSPSVDWETVDFDSAPSIQELPVQSAITEPRDGETVESGEVTIKGYAWSGGGRAVIRVDVSLDGGLTWQVAKLDGEEQRPRKAWAWRLWQLKAPVPAGQKELNIVCKAVDDGYNVQPDTVAPIWNLRGVLSNAWHRVHVYVSP
# B3: human sulfite oxidase (HSO, human SO) (Homo sapiens) (protein)
# chain: ESTHIYTKEEVSSHTSPETGIWVTLGSEVFDVTEFVDLHPGGPSKLMLAAGGPLEPFWALYAVHNQSHVRELLAQYKIGELNPEDKVAPTVETSDPYADDPVRHPALKVNSQRPFNAEPPPELLTENYITPNPIFFTRNHLPVPNLDPDTYRLHVVGAPGGQSLSLSLDDLHNFPRYEITVTLQCAGNRRSEMTQVKEVKGLEWRTGAISTARWAGARLCDVLAQAGHQLCETEAHVCFEGLDSDPTGTAYGASIPLARAMDPEAEVLLAYEMNGQPLPRDHGFPVRVVVPGVVGARHVKWLGRVSVQPEESYSHWQRRDYKGFSPSVDWETVDFDSAPSIQELPVQSAITEPRDGETVESGEVTIKGYAWSGGGRAVIRVDVSLDGGLTWQVAKLDGEEQRPRKAWAWRLWQLKAPVPAGQKELNIVCKAVDDGYNVQPDTVAPIWNLRGVLSNAWHRVHVYVSP
# B4: human sulfite oxidase (HSO, human SO) (Homo sapiens; R529M/Y400N) (protein)
# chain: ESTHIYTKEEVSSHTSPETGIWVTLGSEVFDVTEFVDLHPGGPSKLMLAAGGPLEPFWALYAVHNQSHVRELLAQYKIGELNPEDKVAPTVETSDPYADDPVRHPALKVNSQRPFNAEPPPELLTENYITPNPIFFTRNHLPVPNLDPDTYRLHVVGAPGGQSLSLSLDDLHNFPRYEITVTLQCAGNRRSEMTQVKEVKGLEWRTGAISTARWAGARLCDVLAQAGHQLCETEAHVCFEGLDSDPTGTAYGASIPLARAMDPEAEVLLAYEMNGQPLPRDHGFPVRVVVPGVVGARHVKWLGRVSVQPEESYSHWQRRDNKGFSPSVDWETVDFDSAPSIQELPVQSAITEPRDGETVESGEVTIKGYAWSGGGRAVIRVDVSLDGGLTWQVAKLDGEEQRPRKAWAWRLWQLKAPVPAGQKELNIVCKAVDDGYNVQPDTVAPIWNLMGVLSNAWHRVHVYVSP
# Columns and labels:
# [1] = biological target: T1, human sulfite oxidase (HSO, human SO); assay: stopped-flow heme reduction; assay type: biochemical; conditions: read-out: Kd^sulfite; pH 8.5, 25 °C, anaerobic, no cyt c
# In short: (§1)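 Recombinant enzyme expressed in E. coli TP1000 and purified. Anaerobic stopped-flow at 25 °C (dead-time <1.5 ms, 10 mm path), with argon-sparged solutions prepared in an anaerobic chamber. Enzyme at 0.3–0.8 μM was mixed with varied sulfite, no cyt c. Heme Soret change followed at 425 or 430 nm. Traces were fitted to single or double exponentials for kobs, then kobs versus sulfite fitted hyperbolically for kred and Kd.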
# [2] = biological target: T2, human sulfite oxidase (HSO, human SO); assay: stopped-flow heme reduction; assay type: biochemical; conditions: read-out: Kd^sulfite; pH 8.5, 25 °C, anaerobic, no cyt c
# In short: as §1
# [3] = biological target: T3, chicken sulfite oxidase (CSO, recombinant chicken SO); assay: steady-state cytochrome c reduction at […] nm; assay type: biochemical; conditions: read-out: Km^sulfite; pH 8.5, 25 °C, horse heart cyt c
# [4] = biological target: T4, human sulfite oxidase (HSO, human SO); assay: stopped-flow heme reduction; assay type: biochemical; conditions: read-out: Kd^sulfite; pH 8.5, 25 °C, anaerobic, no cyt c
# In short: as §1
# [5] = substrate: O=S(O)O; assay: purified protein; assay type: biochemical, Homo sapiens; conditions: pH 8.5, 25 °C, horse heart cyt c
# [6] = substrate: O=[N+]([O-])O; assay: purified protein; assay type: biochemical, Homo sapiens; conditions: pH 8.5, 25 °C, anaerobic, dithionite-reduced methyl viologen
Molecule,Kd [1],Kd [2],Km [3],Kd [4],Km [5],kcat [5],Km [6],kcat [6]
O=S(O)O [sulfite],6.72 µM,227 µM,8.53 µM,73.4 µM,–,–,–,–
B1,–,–,–,–,3.54 µM,15.8 s⁻¹,–,–
B2,–,–,–,–,850 µM,16.91 s⁻¹,–,–
B3,–,–,–,–,8.25 µM,26.9 s⁻¹,43000 µM,< 0.1 s⁻¹
B4,–,–,–,–,42990 µM,1.42 s⁻¹,–,–

# Source: paper PMC3282045 (Biochemistry, 2012)
